Measured values collected from several papers.

SMILES | tested on | test | system | conditions | measurement | result
Oc1c(Cl)cc(Cl)cc1-c1[nH]c(Cl)c(Cl)c1Cl | Streptococcus pneumoniae | microbial growth | ATCC49619 |  | MIC | 0.13 µM
N.N.[Cl][Pt][Cl] | A2780 | cell growth or viability, MTT |  |  | IC50 | 0.31 µM
COc1ccc(-c2c(-c3ccc(C#N)c(F)c3)nc(N3CCC(N)CC3)n(C)c2=O)cc1F | TC-32 | cell growth or viability, resazurin |  |  | IC50 | 36 µM
COc1ccc(Nc2nn3c(-c4ccccc4)ccnc3c2C(=O)Nc2ccccc2)cc1 | Caco-2 | cell growth or viability, MTT |  | 25 µg/mL, 48 h, serum-free | viability | 56.6%
O=c1ccc2nc3ccc(OCc4ccc([N+](=O)[O-])o4)cc3oc-2c1 | Klebsiella pneumoniae | microbial growth |  | 24 h | MIC | > 32 µg/mL
Oc1c(Br)cc(Br)cc1-c1[nH]c(Br)c(Br)c1Br | Streptococcus pneumoniae | microbial growth | ATCC49619 |  | MIC | 0.04 µM
Cc1c2ccncc2c(C)c2c1[nH]c1ccccc12 | Caco-2 | cell growth or viability, SRB |  | 72 h | GI50 | 4.91 µM
O=c1ccc2nc3ccc(O)cc3oc-2c1 | Klebsiella pneumoniae | microbial growth |  | 24 h | MIC | > 32 µg/mL
C[C@@H]1CN2c3c(cc4c(N5C(=O)OC[C@@H]5C)noc4c3F)CC3(C(=O)NC(=O)NC3=O)[C@H]2[C@H](C)O1 | Klebsiella pneumoniae | microbial growth, broth dilution | ATCC10031 |  | MIC | 0.25 µg/mL
